# KCNK3 block – human KCNK3 channel inhibitors, primary screen, CHO cells, FluxOR thallium flux, B-score; Potassium channel subfamily K member 3 (Homo sapiens), O14649; FluxOR fluorescence; active compounds read low; B-score at 10 µM; 340,000 compounds, 0.84% hits; AID 602410, 2012;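 active means B-score under library mean minus 4 SD, starting fluorescence ratio at most library mean plus 5 SD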;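 further: more negative B-score means stronger inhibition of thallium flux through KCNK3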
# KCNQ1 block – inhibitors of human KCNQ1 channel, primary screen, cell-based, thallium flux, high-throughput; Potassium voltage-gated channel subfamily KQT member 1 (Homo sapiens), P51787; CHO-K1 KCNQ1, FluxOR thallium flux fluorescence; active compounds read high; B-score at 10 µM; 310,000 compounds, 1.3% hits;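 active means compounds whose thallium flux B-score, printed positive for inhibition, exceeds three library SD while starting fluorescence stays within three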;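 further: channel opened by potassium depolarization with thallium stimulus after 20 min compound exposure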
# KCNQ1 act – potentiators or activators of KCNQ1 channel, primary screen, cell-based, thallium flux, high-throughput; Potassium voltage-gated channel subfamily KQT member 1 (Homo sapiens), P51787; CHO-K1 KCNQ1, thallium flux FluxOR fluorescence; active compounds read high; B-score at 10 µM; 310,000 compounds, 0.35% hits; AID 2648, 2010;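 active means fluorescence ratio B-score, a plate-corrected score, at least three library SD, with initial intensity B-score within 5 SD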
#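 assay system = CHO-K1 cells stably expressing KCNQ1 | medium = assay buffer, equal DMSO in all wells | timing = 37 °C overnight plating, 90-min dark dye load, 20-min compound pretreatment | measured by = kinetic FluxOR thallium fluorescence, 10-s 1-Hz baseline, 110-s post-stimulus read | measure = fluorescence change relative to baseline, converted to B score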
# Kir21 inh – inhibitors of mouse Kir2.1 inward-rectifier potassium channel | Inward rectifier potassium channel 2 (Mus musculus), P35561 | HEK293-Kir2.1, FluxOR thallium flux fluorescence; active compounds read low | B-score at 10 µM | 310,000 compounds, 0.85% hits | AID 1672, 2009;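 active means fluorescence ratio B-score at or below minus 3 SD of library scores, with starting-brightness B-score within 2 SD, cut at about -4.2 in these data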;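 further: channel flux triggered by added potassium and thallium sulfate stimulus; B-score of peak minus minimum fluorescence over baseline after thallium stimulus; more negative B-score means stronger Kir2.1 block with less thallium influx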
# Target sequence (P35561 whole entry, looked up): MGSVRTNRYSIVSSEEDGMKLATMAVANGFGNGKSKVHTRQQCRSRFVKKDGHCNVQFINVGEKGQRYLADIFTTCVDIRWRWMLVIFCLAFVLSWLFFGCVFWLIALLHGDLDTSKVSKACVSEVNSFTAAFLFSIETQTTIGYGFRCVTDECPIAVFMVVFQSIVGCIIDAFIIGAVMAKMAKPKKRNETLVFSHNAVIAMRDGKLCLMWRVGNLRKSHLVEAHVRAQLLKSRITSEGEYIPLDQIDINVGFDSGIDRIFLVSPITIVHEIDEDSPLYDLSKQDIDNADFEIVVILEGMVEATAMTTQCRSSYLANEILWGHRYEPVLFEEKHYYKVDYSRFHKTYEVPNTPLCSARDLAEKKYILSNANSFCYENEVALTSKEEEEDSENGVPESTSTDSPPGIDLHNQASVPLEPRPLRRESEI
# KCNK9 inh – KCNK9 potassium channel inhibitors, primary screen, HEK293 cells, thallium flux; Potassium channel subfamily K member 9 (Homo sapiens), Q9NPC2; FluxOR thallium flux fluorescence; active compounds read low; B-score at 10 µM; 310,000 compounds, 1.2% hits; AID 488922, 2010;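 active means ratio B-score over 3 SD below the library mean, with starting fluorescence within 5 SD of its mean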;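 further: negative B-score means less thallium flux so channel inhibition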
# Target sequence (Q9NPC2 whole entry, looked up): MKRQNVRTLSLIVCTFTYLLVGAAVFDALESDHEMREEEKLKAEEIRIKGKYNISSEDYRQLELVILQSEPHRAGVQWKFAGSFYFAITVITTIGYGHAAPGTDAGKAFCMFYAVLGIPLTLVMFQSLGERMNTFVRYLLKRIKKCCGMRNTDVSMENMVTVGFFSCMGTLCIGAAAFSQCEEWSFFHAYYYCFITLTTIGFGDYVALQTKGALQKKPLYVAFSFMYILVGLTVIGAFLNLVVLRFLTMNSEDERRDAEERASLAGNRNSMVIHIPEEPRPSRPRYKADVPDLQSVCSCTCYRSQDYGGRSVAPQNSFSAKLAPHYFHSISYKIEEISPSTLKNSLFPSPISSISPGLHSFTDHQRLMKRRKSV
# hERG protect – hERG rescue from dofetilide block, primary screen, cell-based, CHO-hERG, FluxOR thallium flux, dofetilide IC70; AID 1511, 2009; 310,000 compounds, 0.51% hits; dofetilide IC70 present; Voltage-gated inwardly rectifying potassium channel KCNH2 (Homo sapiens), Q12809; activation (rescue from dofetilide block), less the hit threshold, % at 10 µM;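 active means activation above the mean of controls blocked by dofetilide plus 5 SD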;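 further: thallium influx through hERG after potassium depolarization seen as dye fluorescence rise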
# KCNQ1 block val – KCNQ1 potassium channel inhibitors, confirmation, cell-based, Tl flux, duplicate. shares compounds with KCNQ1 block. KCNQ1 cell line, FluxOR thallium flux fluorescence. inhibition, % at 10 µM. 1,600 compounds, 93% hits. AID 588353, 2011;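 active means primary screen active, with duplicate mean exceeding buffer control mean plus 3 SD of buffer wells, cut at about 28% in these data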;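 further: 0% = buffer control ratio and 100% = XE991 inhibitor control ratio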
# CHO Tl flux – thallium flux effects in parental CHO cells, counter-screen for KCNQ1 inhibitor project, cell-based, Tl flux; AID 588366, 2011; parental CHO-K1, FluxOR thallium flux fluorescence ratio; active compounds read low; zero means no signal rise above baseline; shares compounds with KCNQ1 block; 1,600 compounds, 21% hits; fluorescence ratio (Tl flux) at 10 µM;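 active means mean of duplicate thallium-flux fluorescence ratios in parental host cells more than 5 SD below the buffer control mean, cut at about 0.38 in these data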;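 further: ratio is peak minus minimum fluorescence divided by baseline fluorescence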
# KCNQ1 APC inh – KCNQ1 channel inhibitors, confirmation, orthogonal assay, cell-based, automated electrophysiology | 490 compounds, 20% hits | calls only at 10 µM | shares compounds with KCNQ1 block | AID 624120, 2012 | KCNQ1-CHO cells, automated patch clamp current;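 active means KCNQ1 current drop exceeding 3 SD of negative control wells, seen in both duplicate runs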;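 further: steady state current during a 2 s step from -80 to +40 mV; negative values mean current inhibition and positive values mean potentiation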
# KCNQ2 inh – KCNQ2 channel inhibition, selectivity assay for KCNQ1 inhibitor project, cell-based | shares compounds with KCNQ1 block | KCNQ2 cells, FluxOR thallium flux fluorescence | inhibition, % at 10 µM | 1,600 compounds, 71% hits | AID 651746, 2012;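 active means mean percent inhibition of the KCNQ2 thallium signal more than 5 SD above the buffer-only control wells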;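 further: KCNQ2 expressed in CHO cells; 0% = buffer control wells and 100% = XE-991 inhibitor control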
# KCNQ1-KCNE1 inh – KCNQ1/KCNE1 channel inhibition, selectivity assay for KCNQ1 inhibitor project, CHO-K1 cells, thallium flux, FluxOR; shares compounds with KCNQ1 block; AID 652147, 2013; inhibition, % at 10 µM; 1,600 compounds, 77% hits; FluxOR thallium flux fluorescence;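 active means mean percent inhibition of duplicate wells above the buffer-only control mean plus 3 SD of those controls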;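 further: 0% = buffer only wells and 100% = XE-991 inhibitor control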
# KCNK9 block conf – KCNK9 potassium channel inhibitors, confirmation, HEK293 cells, thallium flux, duplicate; shares compounds with KCNK9 inh; FluxOR thallium flux fluorescence; inhibition, % at 10 µM; 4,900 compounds, 43% hits; AID 492992, 2010;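 active means thallium signal inhibited by more than 5 SD of the compound-free buffer control wells, on both duplicate plates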;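 further: 0% = assay buffer control wells without compound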
# Kir21 sel – mouse Kir2.1 channel inhibition, confirmation, selectivity assay for KCNK9 modulator project, cell-based, HEK293, thallium flux | shares compounds with KCNK9 inh | Kir2.1 cells, FluxOR thallium flux fluorescence | inhibition, % at 10 µM | 4,900 compounds, 4% hits | AID 492993, 2010;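 active means thallium signal drop more than 5 SD beyond the mean of the no-compound control wells, seen in both duplicate plates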;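 further: signal is fluorescence rise after thallium addition divided by baseline fluorescence; plate controls were assay buffer only for no effect and full block by chlorpromazine control for full effect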
# HEK293 Tl ctr – thallium flux in non-induced HEK293 cells, confirmation, counter-screen for KCNK9 inhibitor project, cell-based, second counter screen, non-induced KCNK9-HEK293 | shares compounds with KCNK9 inh | FluxOR thallium flux | inhibition, % at 10 µM | 4,900 compounds, 40% hits | AID 492997, 2010;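 active means thallium signal drop beyond 5 SD of the untreated control mean, on both duplicate plates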;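 further: plate controls were buffer only IC0 wells for no effect and SID17386958 at its maximal inhibitory level for full effect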
# KCNK3 inh conf – retest of human KCNK3 channel inhibitors, confirmation, CHO cells, FluxOR thallium flux, triplicate. shares compounds with KCNK3 block. FluxOR fluorescence; 0% buffer, 100% carvedilol maximal block. ratio percent of control, % at 10 µM. 2,400 compounds, 99% hits. AID 651638, 2012;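 active means ratio percent of control, averaged over triplicates, above buffer control mean plus 5 SD, cut at about 64% in these data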;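 further: ratio is the fluorescence rise from min to max over baseline after thallium stimulus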
# KCNK3 uninduced – thallium flux inhibition in non-induced cells, primary screen, counter-screen for KCNK3 inhibitor project, cell-based, non-induced KCNK3 line, FluxOR thallium, triplicate; non-induced KCNK3 parental cells; active compounds read low; 2,400 compounds, 40% hits; thallium flux ratio (lower = more inhibition) at 10 µM; shares compounds with KCNK3 block;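 active means thallium flux ratio, averaged over three wells, more than 5 SD below the buffer control mean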;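 further: host cells are CHO cells without KCNK3 induction; ratio is peak minus trough fluorescence over baseline then normalized to buffer controls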
# Numbers without * were called inactive; i = inactive; . = not tested or not shown; + = active, no number. Rows were chosen to be rich in hits. Some 3.7% of all compounds tested hit in one or more screens of this group.
SMILES,KCNK3 block,KCNQ1 block,KCNQ1 act,Kir21 inh,KCNK9 inh,hERG protect,KCNQ1 block val,CHO Tl flux,KCNQ2 inh,KCNQ1-KCNE1 inh,KCNK3 inh conf,KCNK3 uninduced,others
c1ccc(-c2cc(-c3nc4ccccc4[nH]3)c3ccccc3n2)cc1,-10.1*,8*,i,-0.14,-7.57*,-38.1,149.0*,0.249*,122.3%*,+,143.3*,0.135*,
Cc1cc(=O)[nH]c(SCC(=O)c2c(N)n(C)c(=O)n(C)c2=O)n1,i,i,i,0.21,i,-5.3,.,.,.,.,.,.,
CCn1c(O)c(N=NC(=O)CNc2cccc(C)c2)c2ccccc21,i,i,i,-2.05,i,1.7,.,.,.,.,.,.,
CCc1nc(N2CCN(Cc3ccc4c(c3)OCO4)CC2)c2oc3ccccc3c2n1,-8.96*,9*,i,-0.69,i,-17.1,127.5*,0.41,105.0%*,179.0%*,109.3*,0.143*,KCNQ1 APC inh=i
COc1cc(NC(=O)c2cc(-c3cccnc3)nc3ccc(Br)cc23)cc(OC)c1,i,i,i,-0.09,i,-2.3,.,.,.,.,.,.,
COc1ccc(Nc2nc(-c3cccc(OC)c3O)nc3ccccc23)cc1,-9.92*,7*,i,-0.07,i,-4.2,167.5*,0.303*,116.0%*,+,133.0*,0.146*,
Cc1ccc(C2(c3ccccc3)NC(=O)N(CC(=O)N3CC(=O)Nc4ccccc43)C2=O)cc1C (stereo not drawn),i,.,.,.,.,.,.,.,.,.,.,.,
O=[N+]([O-])c1c(Nc2ccccc2O)cc(Cl)c2nonc12,-12.2*,21*,i,-7.18*,i,-34.6,183.5*,0.2*,151.3%*,+,154.3*,0.0763*,
Cc1ccsc1C(=O)C1CCCN(Cc2cccn2-c2ccc(Cl)cn2)C1 (stereo not drawn),-9.07*,9*,i,-4.59*,i,-25.6,91.5*,0.43,71.7%*,57.5%*,127.3*,0.136*,KCNQ1 APC inh=+
CCOC(=O)c1c(-c2ccccc2)csc1NC(=O)c1cc(S(=O)(=O)N2CCOCC2)ccc1C,i,i,i,0.64,i,-9.7,.,.,.,.,.,.,KCNK9 block conf=i;Kir21 sel=i;HEK293 Tl ctr=i
COc1ccccc1CC(NC(C)=O)C(=O)NC1CCN(C(=O)Nc2ccccc2F)CC1 (stereo not drawn),i,i,i,-0.27,i,-12.4,.,.,.,.,.,.,
Cc1cccc2sc(NC(=O)C3c4ccccc4Oc4ccccc43)nc12,-10.4*,13*,i,-0.49,-10.4*,-13.2,112.0*,0.45,76.0%*,144.0%*,129.7*,0.146*,KCNQ1 APC inh=i;KCNK9 block conf=44.0%*;Kir21 sel=i;HEK293 Tl ctr=40.5%*
CCOC(=O)c1sc(-c2ccccc2)cc1NC(=O)Nc1ccccc1,i,i,i,1.97,i,-11.2,.,.,.,.,.,.,KCNK9 block conf=i;Kir21 sel=i;HEK293 Tl ctr=i
O=C(Nc1ccc(Cl)c(Cl)c1)c1ccc(Cn2cc(Cl)cn2)cc1,-11.7*,8*,i,-1.69,i,-6.8,111.5*,0.429,105.3%*,111.5%*,109.3*,i,KCNQ1 APC inh=i
CCOC(=O)c1sc(-c2ccc(OC)cc2)cc1NC(C)=O,i,i,i,0.3,i,-1.8,.,.,.,.,.,.,KCNK9 block conf=i;Kir21 sel=i;HEK293 Tl ctr=i
O=C(CN1CCOCC1)NCC12CC3CC(CC(C3)C1)C2,i,i,i,0.93,i,-11.3,.,.,.,.,.,.,
CCCCc1nc(N2CCN(C(=O)c3ccco3)CC2)c(C#N)c2c1CCCC2,-9.38*,9*,i,-1.33,-6.78*,-15.4,97.5*,0.338*,107.7%*,46.0%*,119.7*,i,
CCC(C(=O)Nc1cccc(C(F)(F)F)c1)c1ccccc1 (stereo not drawn),-9.4*,11*,i,0.18,-10.5*,-12.1,104.5*,0.401,72.0%*,115.5%*,128.3*,0.135*,KCNQ1 APC inh=+;KCNK9 block conf=63.5%*;Kir21 sel=i;HEK293 Tl ctr=43.5%*

# From PubChem
